16 molecules from PubChem BioAssay can be followed below.

Active and inactive are the calls of the source.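 Rule for the calls, unless noted: active = viability at or below 10% of carrier control in both of two separate runs; inconclusive = viability at or below 10% in only one of the two runs; inactive = the rest.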

Assay [1] is described as follows: Her2 expression decrease, cell viability multiplex – SKBR3 breast tumor cells, AlphaScreen, ATP viability, primary screen (AID 461;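 active = Her2 level under about 52% in both replicate screens, with viability over 70% of control, limit read from the data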;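 for Her2 level: lower value means less Her2 protein in the cells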;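 for viability: percent of carrier control wells set as 100% viability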). Particulars: SKBR3 Her2 protein level, 18-24 h, measured here: SKBR3 viability, ATP luminescence, at 10 µM. A general note: In Alpha technology, singlet oxygen from a donor bead excites a nearby acceptor bead.
The target of assay [2] is Receptor tyrosine-protein kinase erbB-2 (Homo sapiens) (UniProt P04626). Described as above. Particulars: 18-24 h, at 10 µM, stronger effect = lower value.
Assay [3] is described as follows: reduced viability of SK-BR-3 breast cancer cells – cell-based, 24 h, human, pilot screen (AID 572).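 Note: compound exposure lasted between 18 and 24 h rather than exactly 24 h; 100% = carrier-treated control wells.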 Particulars: SK-BR-3 viability, CellTiter-Glo luminescence, at 10 µM, stronger effect = lower value. A general note: ATP-based viability assays read luminescence as a measure of living cells.
Assay [4] is described as follows: HUVEC growth inhibition – cell-based, human, primary screen (AID 575;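 active = viability at or below 30% in both replicate assays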;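 note: 100% = median of untreated cell wells with 0.1% DMSO on each plate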). As to conditions: HUVEC proliferation, CellTiter-Glo luminescence, 72 h; at 10 µM; stronger effect = lower value. The method, boiled down:
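Timing: 72 h treatment at 37 °C; material: HUVEC primary cells; technique: CellTiter-Glo luminescence measuring cellular ATP; controls: vehicle and MePR control wells; measure: percent of median DMSO-control luminescence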

The nature of assay [5]: H69AR cell proliferation blockers – human, duplicate replicates, primary screen (AID 580;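 active = viability at or under a set limit in both replicates, limit being median viability minus 3 SD, cut at about 48% in these data, passing the limit was not always enough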;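 note: 100% = mean luminescence of untreated wells and 0% = no signal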). Particulars: H69AR lung tumor cells viability, ATP luminescence, 72 h; at 10 µM; stronger effect = lower value.
Assay [6] can be described thus: MRP1 drug-resistance reversers in H69AR cells – cell-based, doxorubicin co-treatment, pilot screen (AID 601;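 active = viability loss from added drug above about 55%, and viability with drug at most 40%, in both replicates, limit read from the data, passing the limit was not always enough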). As to conditions: CellTiter-Glo, 72 h, at 10 µM; for differential viability (reversal): stronger effect = higher value.
A short description of assay [7]: yeast transport mutant growth inhibition pilot in 384-well plates, post-Golgi transport modulator project (AID 636; in the data active = inhibition above about 31%). As to conditions: absorbance 615 nm, about 18 h, stronger effect = higher value.
A short description of assay [8]: growth suppression of yeast trafficking mutant, preliminary HTS, modulators of trafficking downstream of Golgi apparatus project, 1536-format plate, OD 615 nm (AID 637; in the data active = inhibition above about 30%). Particulars: yeast transport mutant growth, absorbance 615 nm, 18 h; stronger effect = higher value.
Setting [9] is: H69AR cells + 2 uM doxorubicin, measured here: viability with 2 uM doxorubicin, stronger effect = lower value.
Setting [10] is: H69AR cells, compound alone cytotoxicity.

Chain of Receptor tyrosine-protein kinase erbB-2 (Homo sapiens) (P04626 whole entry, looked up): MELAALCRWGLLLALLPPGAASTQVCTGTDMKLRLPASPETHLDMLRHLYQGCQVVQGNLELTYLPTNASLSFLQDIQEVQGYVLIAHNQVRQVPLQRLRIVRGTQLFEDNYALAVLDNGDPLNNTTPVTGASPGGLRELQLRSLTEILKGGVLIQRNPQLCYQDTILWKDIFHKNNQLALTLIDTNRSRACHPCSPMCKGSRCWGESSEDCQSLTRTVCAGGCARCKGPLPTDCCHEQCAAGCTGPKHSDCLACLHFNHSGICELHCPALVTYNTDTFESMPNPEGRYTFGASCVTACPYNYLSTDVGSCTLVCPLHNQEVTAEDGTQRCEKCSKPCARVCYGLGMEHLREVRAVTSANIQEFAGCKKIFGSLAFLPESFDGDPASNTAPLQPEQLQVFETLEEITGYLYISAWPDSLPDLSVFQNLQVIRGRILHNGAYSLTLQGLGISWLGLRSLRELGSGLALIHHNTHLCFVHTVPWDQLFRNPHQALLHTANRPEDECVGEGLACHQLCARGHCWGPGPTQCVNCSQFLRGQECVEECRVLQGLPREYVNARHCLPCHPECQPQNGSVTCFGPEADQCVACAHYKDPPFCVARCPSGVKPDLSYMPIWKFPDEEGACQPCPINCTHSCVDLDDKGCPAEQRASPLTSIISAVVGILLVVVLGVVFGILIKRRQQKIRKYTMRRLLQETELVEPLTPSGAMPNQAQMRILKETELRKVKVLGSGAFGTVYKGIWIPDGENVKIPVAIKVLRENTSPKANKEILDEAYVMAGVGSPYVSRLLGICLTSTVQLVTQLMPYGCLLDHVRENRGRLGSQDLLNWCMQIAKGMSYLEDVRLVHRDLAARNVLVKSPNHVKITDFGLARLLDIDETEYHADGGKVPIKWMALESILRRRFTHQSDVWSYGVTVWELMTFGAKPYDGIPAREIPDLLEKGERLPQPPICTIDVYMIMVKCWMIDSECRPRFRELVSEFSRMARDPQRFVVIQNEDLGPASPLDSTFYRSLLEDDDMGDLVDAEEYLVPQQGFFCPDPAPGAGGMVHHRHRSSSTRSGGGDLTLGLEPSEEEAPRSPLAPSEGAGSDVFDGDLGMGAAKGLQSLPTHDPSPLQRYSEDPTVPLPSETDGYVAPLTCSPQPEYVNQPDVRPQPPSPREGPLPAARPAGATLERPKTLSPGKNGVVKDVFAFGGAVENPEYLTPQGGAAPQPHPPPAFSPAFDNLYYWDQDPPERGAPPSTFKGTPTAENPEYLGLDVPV

Broadly, the viability is a read-out of living cells in per cent, often relative to untreated cells. Broadly, the inhibition is the drop in the measured response relative to a control, in per cent. For the molecule `Cc1cc(NC(=O)CCC(=O)N(c2cccnc2)C(C(=O)NC2CCCC2)c2ccccc2F)no1` (stereo not given), the viability is 99% in assay [1]; 99% (inactive) in assay [3]; 99.4% (inactive) in assay [4]; 93.3% (inactive) in assay [5]; 88.6% in assay [6] (setting [9]); 93.3% in assay [6] (setting [10]). For the same molecule, the Her2 level in assay [2] is 104% (inactive). Besides, the differential viability (reversal) in assay [6] (H69AR cells + 2 uM doxorubicin) was 4.7% (inactive). Further, the inhibition in assay [7] is 3.2% (inactive); in assay [8], -2.46% (inactive).

As for `Cc1cc(C)nc(N2CCCC(C(=O)Nc3nc4ccc(S(C)(=O)=O)cc4s3)C2)n1` (stereo not given), the viability was 80.5% in assay [1]; 80.5% (inactive) in assay [3]; 79.5% (inactive) in assay [4]; 83.7% (inactive) in assay [5]; 93.2% in assay [6] (setting [9]); 83.7% in assay [6] (setting [10]). In assay [2], the Her2 level was 90% (inactive). The differential viability (reversal) in assay [6] (H69AR cells + 2 uM doxorubicin) is -9.45% (inactive). The inhibition was 0% (inactive) in assay [7] and 10.8% (inactive) in assay [8].

In the case of `CCCC(=O)N(c1ccc2oc(=O)sc2c1)S(=O)(=O)c1ccccc1`, the viability in assay [1] was 75.5%; in assay [3], 75.5% (inactive); in assay [4], 78.3% (inactive); in assay [5] it was 60% (inactive); in assay [6] (setting [9]), 80.9%; in assay [6] (setting [10]) it was 60%. The Her2 level in assay [2] was 78.5% (inactive). In addition, in assay [6] (H69AR cells + 2 uM doxorubicin), the differential viability (reversal) was -20.9% (inactive). Further, the inhibition in assay [7] was -2.86% (inactive); in assay [8] it was -3.81% (inactive).

Take `Cc1cnc(-c2nnc(N(C)C(=O)C3CCOC3)s2)cn1` (stereo not given): the viability in assay [1] is 90.5%; in assay [3], 90.5% (inactive); in assay [4] it was 98.2% (inactive); in assay [5], 101% (inactive); in assay [6] (setting [9]) it was 84.4%; in assay [6] (setting [10]), 101%. Besides, the Her2 level in assay [2] was 89.5% (inactive). Also, in assay [6] (H69AR cells + 2 uM doxorubicin), the differential viability (reversal) is 17% (inactive). The inhibition in assay [7] was -1.45% (inactive); in assay [8], -10.9% (inactive).

With `Cc1ccc(CS(=O)(=O)CCC(=O)NCC2CCCO2)cc1` (stereo not given), the viability in assay [1] was 96.5%; in assay [3], 96.5% (inactive); in assay [4] it was 116% (inactive); in assay [5], 93.3% (inactive); in assay [6] (setting [9]), 90.7%; in assay [6] (setting [10]) it was 93.3%. Also, in assay [2], the Her2 level was 106% (inactive). Besides, the differential viability (reversal) in assay [6] (H69AR cells + 2 uM doxorubicin) was 2.6% (inactive). For the same molecule, the inhibition is -7.03% (inactive) in assay [7] and 7.5% (inactive) in assay [8].

As for `COc1cc(C2C(C(=O)c3ccc(C)o3)=C(O)C(=O)N2c2cc(C)on2)cc(Br)c1O` (stereo not given), the viability was 102% in assay [1]; 102% (inactive) in assay [3]; 99.8% (inactive) in assay [4]; 95.7% (inactive) in assay [5]; 86.9% in assay [6] (setting [9]); 95.7% in assay [6] (setting [10]). In addition, the Her2 level in assay [2] was 93% (inactive). Moreover, in assay [6] (H69AR cells + 2 uM doxorubicin), the differential viability (reversal) was 8.72% (inactive). Moreover, the results for the inhibition in assay [7] and in assay [8] were -1.97% (inactive) and -3.49% (inactive), respectively.

In the case of `CC(=O)OCC(=O)c1ccc2ccn(C(C)=O)c2c1`, the viability is 106% in assay [1]; 106% (inactive) in assay [3]; 94.9% (inactive) in assay [4]; 90.5% (inactive) in assay [5]; 92.5% in assay [6] (setting [9]); 90.5% in assay [6] (setting [10]). Moreover, in assay [2], the Her2 level is 89% (inactive). For the same molecule, the differential viability (reversal) in assay [6] (H69AR cells + 2 uM doxorubicin) is -1.94% (inactive). Also, the inhibition in assay [7] is -5.33% (inactive); in assay [8], 3.11% (inactive).

As for `COc1ccc2cc(C(c3nnnn3C3CCCCC3)N3CCCCCC3)c3nnnn3c2c1` (stereo not given), the viability in assay [1] is 94%; in assay [3], 94% (inactive); in assay [4], 81.6% (inactive); in assay [5] it was 64.3% (inactive); in assay [6] (setting [9]), 67.2%; in assay [6] (setting [10]) it was 64.3%. The Her2 level in assay [2] was 72.5% (inactive). Also, in assay [6] (H69AR cells + 2 uM doxorubicin), the differential viability (reversal) is -2.87% (inactive). The inhibition in assay [7] is -4.8% (inactive); in assay [8] it was -2.86% (inactive).

Take `CCOC(=O)c1ccccc1NC(=O)Cn1cnc2c(cnn2-c2ccc(OC)cc2)c1=O`: the viability in assay [1] is 89.5%; in assay [3] it was 89.5% (inactive); in assay [4], 81.4% (inactive); in assay [5] it was 101% (inactive); in assay [6] (setting [9]) it was 99.7%; in assay [6] (setting [10]), 101%. Moreover, in assay [2], the Her2 level was 91.5% (inactive). Further, in assay [6] (H69AR cells + 2 uM doxorubicin), the differential viability (reversal) is 1.5% (inactive). In addition, the inhibition was -5.54% (inactive) in assay [7] and 1.83% (inactive) in assay [8].

Consider `CC(C)OC(=O)CSc1nc2cccnc2n1C1CCCCC1`, for which the viability was 124% in assay [1]; 124% (inactive) in assay [3]; 112% (inactive) in assay [4]; 95.3% (inactive) in assay [5]; 89.4% in assay [6] (setting [9]); 95.3% in assay [6] (setting [10]). Also, in assay [2], the Her2 level is 93.5% (inactive). Moreover, in assay [6] (H69AR cells + 2 uM doxorubicin), the differential viability (reversal) was 5.92% (inactive). Also, the inhibition is -5.33% (inactive) in assay [7] and 3.44% (inactive) in assay [8].

Consider `COC(=O)C1=C(C)n2nnnc2NC1c1ccc(Cl)cc1` (stereo not given), for which the viability in assay [1] was 92%; in assay [3], 92% (inactive); in assay [4] it was 90.4% (inactive); in assay [5], 95.3% (inactive); in assay [6] (setting [9]), 86.8%; in assay [6] (setting [10]), 95.3%. For the same molecule, in assay [2], the Her2 level is 107% (inactive). Also, the differential viability (reversal) in assay [6] (H69AR cells + 2 uM doxorubicin) is 8.47% (inactive). The inhibition in assay [7] was -0.39% (inactive); in assay [8], 1.83% (inactive).

Take `Cn1c(Cl)nc2ccccc21`: the viability in assay [1] is 115%; in assay [3] it was 115% (inactive); in assay [4], 90.7% (inactive); in assay [5] it was 94.8% (inactive); in assay [6] (setting [9]), 100%; in assay [6] (setting [10]) it was 94.8%. For the same molecule, the Her2 level in assay [2] was 96% (inactive). Besides, in assay [6] (H69AR cells + 2 uM doxorubicin), the differential viability (reversal) was -5.28% (inactive). Also, the inhibition in assay [7] was -0.53% (inactive); in assay [8] it was 0.97% (inactive).

With `O=C(CSc1nnc(COc2ccc(Cl)cc2)o1)N1CCN(c2ccccc2)CC1`, the viability is 100% in assay [1]; 100% (inactive) in assay [3]; 57% (inactive) in assay [4]; 90.2% (inactive) in assay [5]; 92.4% in assay [6] (setting [9]); 90.2% in assay [6] (setting [10]). In addition, the Her2 level in assay [2] is 83% (inactive). Besides, in assay [6] (H69AR cells + 2 uM doxorubicin), the differential viability (reversal) was -2.18% (inactive). Besides, the inhibition in assay [7] was -3.2% (inactive); in assay [8], 3.11% (inactive).

Turning to `Cc1ccc(-c2nn(C)c(=O)c3ccccc23)cc1S(=O)(=O)NCCN1CCOCC1`, the viability in assay [1] is 87%; in assay [3], 87% (inactive); in assay [4] it was 98.6% (inactive); in assay [5], 93.3% (inactive); in assay [6] (setting [9]), 87.8%; in assay [6] (setting [10]), 93.3%. For the same molecule, in assay [2], the Her2 level was 121% (inactive). For the same molecule, the differential viability (reversal) in assay [6] (H69AR cells + 2 uM doxorubicin) was 5.54% (inactive). For the same molecule, the inhibition in assay [7] was 6.8% (inactive); in assay [8], -6.35% (inactive).

Take `COc1ccc(OCCCC(=O)Nc2ccc3c(c2)OCCO3)cc1`: the viability in assay [1] is 99.5%; in assay [3], 99.5% (inactive); in assay [4], 81.8% (inactive); in assay [5], 82.7% (inactive); in assay [6] (setting [9]), 86.3%; in assay [6] (setting [10]), 82.7%. The Her2 level in assay [2] is 93.5% (inactive). For the same molecule, the differential viability (reversal) in assay [6] (H69AR cells + 2 uM doxorubicin) was -3.62% (inactive). Besides, the inhibition is -6.76% (inactive) in assay [7] and -6.83% (inactive) in assay [8].

For `CCc1nc(NCCCN2CCOCC2)c2oc3ccccc3c2n1`, the viability is 88% in assay [1]; 88% (inactive) in assay [3]; 80.3% (inactive) in assay [4]; 89.1% (inactive) in assay [5]; 88.2% in assay [6] (setting [9]); 89.1% in assay [6] (setting [10]). Further, the Her2 level in assay [2] is 95% (inactive). The differential viability (reversal) in assay [6] (H69AR cells + 2 uM doxorubicin) was 0.87% (inactive). Also, the inhibition in assay [7] is -0.13% (inactive); in assay [8], 0.81% (inactive).
